This note sets out measurements from ChEMBL document CHEMBL1149300, “Novel retinoic acid metabolism blocking agents endowed with multiple biological activities are efficient growth inhibitors of human breast and prostate cancer cells in vitro and a human breast tumor xenograft in nude mice” (J Med Chem, 2004).

What is called IC50 is the midpoint of a concentration-inhibition curve. By Ki is commonly meant the dissociation constant of the complex between target and ligand, obtained from inhibition or displacement. Usually Km stands for the substrate concentration at which the rate is half of its maximum.

Data set [1] has as its target T1, Retinoic acid receptor alpha (Homo sapiens, UniProt P10276).
T1 sequence (P10276 whole entry): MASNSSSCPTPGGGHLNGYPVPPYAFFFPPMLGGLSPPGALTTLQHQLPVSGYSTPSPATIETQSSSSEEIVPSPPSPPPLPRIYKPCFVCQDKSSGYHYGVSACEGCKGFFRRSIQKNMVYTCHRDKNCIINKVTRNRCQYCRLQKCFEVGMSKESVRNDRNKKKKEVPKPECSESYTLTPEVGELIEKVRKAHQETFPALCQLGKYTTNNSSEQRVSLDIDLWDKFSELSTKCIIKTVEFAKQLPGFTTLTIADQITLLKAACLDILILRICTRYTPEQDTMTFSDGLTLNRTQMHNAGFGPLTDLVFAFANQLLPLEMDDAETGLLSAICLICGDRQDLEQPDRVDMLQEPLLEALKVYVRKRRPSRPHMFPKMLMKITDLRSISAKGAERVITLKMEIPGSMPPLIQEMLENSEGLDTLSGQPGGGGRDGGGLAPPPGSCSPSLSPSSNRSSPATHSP
As to the kind of experiment: Displacement of [11,12-3H]ARTA from RARalpha. Summed up:
(§1)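 Recombinant S-Tag RARα, RARβ or RARγ fusion protein extracts (10-30 µg/mL total protein) in HEPES pH 7.9 binding buffer. Incubated with 1 nM [3H]all-trans-RA and 0-500 nM test compound for 3 h at 27 °C.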

Data set [2] deals with T47D. In words: Growth inhibition of human T47D cells after 6 days by MTT assay. It counts as functional, cell-based. The settings on record: 144 h. A digest of the protocol: (§2)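 MCF-7 (IMEM, 5% FBS) or T47D (RPMI 1640, 10% FBS) cells, 1 × 10^4 per well, adhered ~18 h, then exposed to 0.0001-10 µM drug (ethanol) for 6 days with media and drug renewed on day 4. MTT for 2 h, formazan dissolved in DMSO, A540. Triplicate wells, 2-3 experiments; IC50 by nonlinear regression.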
For orientation: Formazan colour is commonly taken as a measure of viable cells.

In the next data set the test system is MDA-MB-231. In words: Growth inhibition of human MDA-MB-231 cells up to 10 uM after 6 days by MTT assay. It counts as functional, cell-based.
The target of data set [3] is T2, Cytochrome P450 26A1 (Homo sapiens, UniProt O43174).
T2 sequence (O43174 whole entry): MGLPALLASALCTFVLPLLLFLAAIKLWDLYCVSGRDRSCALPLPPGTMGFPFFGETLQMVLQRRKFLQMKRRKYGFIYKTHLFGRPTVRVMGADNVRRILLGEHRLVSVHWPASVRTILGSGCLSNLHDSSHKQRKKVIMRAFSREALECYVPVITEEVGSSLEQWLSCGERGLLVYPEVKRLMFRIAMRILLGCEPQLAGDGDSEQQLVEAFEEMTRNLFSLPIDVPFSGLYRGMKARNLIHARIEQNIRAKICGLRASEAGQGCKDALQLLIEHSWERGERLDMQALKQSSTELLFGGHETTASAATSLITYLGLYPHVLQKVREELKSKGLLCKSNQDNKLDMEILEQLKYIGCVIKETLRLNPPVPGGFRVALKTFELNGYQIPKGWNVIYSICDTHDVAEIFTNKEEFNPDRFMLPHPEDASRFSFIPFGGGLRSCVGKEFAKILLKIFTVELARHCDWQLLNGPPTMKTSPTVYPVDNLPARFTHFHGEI
In words: Inhibition of ATRA-induced CYP26 in human T47D cells assessed as ATRA metabolism using [11.12-3H]-ATRA. It counts as functional, cell-based. Summed up: (§3)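 MCF-7 or T47D cells (1 × 10^6 per well) induced with 1 µM ATRA for 12-15 h, washed, then given inhibitor (0.0001-10 µM, ethanol stock) plus 0.001 µM [11,12-3H]-ATRA for 5 h. Media and cells extracted with ethyl acetate; metabolites measured by reverse-phase HPLC with radiometric detection; IC50 from dose-response curves.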

The target of data set [4] is T2, Cytochrome P450 26A1. In words: Inhibition of ATRA-induced CYP26 in human MCF7 cells assessed ATRA as metabolism using [11.12-3H]-ATRA. It counts as functional, cell-based. Summed up:
as §3

The test system of data set [5] is MCF7. In words: Growth inhibition of human MCF7 cells after 6 days by MTT assay. It counts as functional, cell-based. Conditions: MCF7, 144 h. A digest of the protocol: as §2
A short description of data set [6]: Displacement of [11,12-3H]ARTA from RARgamma. The arrangement: species or system Homo sapiens. A digest of the protocol:
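Recombinant S-Tag RARα, RARβ or RARγ fusion protein extracts (10-30 µg/mL total protein) in HEPES pH 7.9 binding buffer. Incubated with 1 nM [3H]all-trans-RA and 0-500 nM test compound for 3 h at 27 °C. Nonspecific binding measured with a 200-fold excess of unlabeled RA; IC50 from dose-response curves, at least two experiments.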

Data set [7] can be described thus: (§4) Inhibition of ATRA hydroxylase in Syrian golden hamster liver microsome assessed ATRA metabolism using [11.12-3H]-ATRA. It counts as microsomes, Mesocricetus auratus. Summed up:
(§5)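 Microsomes from male Syrian golden hamster liver, or from T47D cells pretreated with 1 µM ATRA. Incubation in 0.1 M phosphate buffer pH 7.4 with NADPH, MgCl2 and BSA, inhibitor in DMSO; 3 min preincubation at 37 °C, then [11,12-3H]-ATRA for 30 min at 37 °C under oxygen. Ethyl acetate extraction, reverse-phase HPLC with radiometric detection; percent polar metabolites; IC50 from dose-response curves.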
Background: Liver microsomes are vesicles of endoplasmic reticulum, rich in cytochrome P450 enzymes.

In data set [8] the test system is LNCaP. As to the kind of experiment: Induction of cell differentiation in human LNCaP cells after 6 days. It counts as functional, cell-based. A digest of the protocol: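 LNCaP cells given 1 µM compound, alone or with 1 µM ATRA, for 6 days. Lysates (50 µg) run on 10% SDS-PAGE and Western blotted with anti-cytokeratin 8/18, β-actin as control. ECL detection; band intensity by densitometry taken as the differentiation marker.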

The next data set concerns PC-3. In words: Growth inhibition of human PC3 cells after 6 days by MTT assay. It counts as functional, cell-based. The settings on record: PC-3, 144 h. A digest of the protocol:
(§6)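 LNCaP cells (1 × 10^4) on poly-L-lysine-coated wells, attached 36 h; PC-3 cells (1 × 10^4), uncoated, attached 24 h; both in RPMI 1640. Treated with a concentration range of drug for 6 days, medium changed every 3 days. MTT read-out at 540 nm; IC50 by nonlinear regression from at least two experiments.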

The test system of data set [9] is MCF7. In words: Induction of apoptosis in human MCF7 cells at 1 uM for 6 days by TUNEL assay. It counts as functional, cell-based. Summed up: (§7)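 MCF-7 or T47D cells exposed to 1 µM compound for 6 days, then trypsinized, fixed in 1% paraformaldehyde and stored in 70% ethanol at -20 °C overnight. TdT/BrdUTP labeling (APO-BRDU TUNEL), fluorescein anti-BrdU plus PI/RNase stain; apoptotic cells counted by flow cytometry.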

The test system of data set [10] is LNCaP. In words: Growth inhibition of human LNCaP cells after 6 days by MTT assay. It counts as functional, cell-based. Conditions: 144 h. Summed up:
as §6

In data set [11] the target is T2, Cytochrome P450 26A1. As to the kind of experiment: Inhibition of ATRA-induced CYP26 in human T47D cell microsome assessed as ATRA metabolism using [11.12-3H]-ATRA. It counts as functional, microsomes. A digest of the protocol: as §5
In data set [12] the test system is T47D. As to the kind of experiment: Induction of apoptosis in human T47D cells at 1 uM for 6 days by TUNEL assay. It counts as functional, cell-based. A digest of the protocol:
as §7

For data set [13], the system named is MCF7. As to the kind of experiment: Reduction of tumor growth in MCF7 cells xenografted ovariectomized mouse at 0.033 mmol/kg, sc for 6 weeks relative to control. Also on record: scale not given: the % may be the effect or the level left. It counts as functional, Homo sapiens. A digest of the protocol: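 Female ovariectomized nude mice received estrogen pellets. MCF-7 cells (2 × 10^6 in Matrigel) were injected sc into both flanks and grown 4-5 weeks to 200-300 mm3. Groups of n = 5 were dosed sc once daily, 6 days/week for 6 weeks, vehicle 0.3% HPC, 200 µL. Tumors were measured weekly by caliper, volume = (4/3)πr1²r2, and change was compared with vehicle controls.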

Data set [14] deals with T3, Retinoic acid receptor beta (Homo sapiens, UniProt P10826).
T3 sequence (P10826 whole entry): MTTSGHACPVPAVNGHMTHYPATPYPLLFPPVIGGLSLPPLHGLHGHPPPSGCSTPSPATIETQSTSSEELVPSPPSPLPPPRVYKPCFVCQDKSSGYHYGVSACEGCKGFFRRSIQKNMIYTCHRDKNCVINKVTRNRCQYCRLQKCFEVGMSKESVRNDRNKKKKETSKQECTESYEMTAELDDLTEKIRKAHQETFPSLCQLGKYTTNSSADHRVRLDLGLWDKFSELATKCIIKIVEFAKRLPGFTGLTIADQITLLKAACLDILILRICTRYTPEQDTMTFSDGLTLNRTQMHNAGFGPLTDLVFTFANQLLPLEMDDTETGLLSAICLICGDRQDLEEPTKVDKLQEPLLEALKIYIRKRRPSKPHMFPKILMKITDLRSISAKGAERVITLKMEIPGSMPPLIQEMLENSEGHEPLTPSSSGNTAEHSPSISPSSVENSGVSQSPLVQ
In words: Displacement of [11,12-3H]ARTA from RARbeta. A digest of the protocol:
as §1

In data set [15] the target is T2, Cytochrome P450 26A1. In words: Inhibition of ATRA-induced CYP26 in human T47D cells assessed as ATRA metabolism using [11.12-3H]-ATRA up to 10 uM. It counts as functional, cell-based. A digest of the protocol:
(§8)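 Cells seeded at 1 × 10^6 per well and pretreated with 1 µM ATRA for 12-15 h to induce CYP26. After washing, they were incubated 5 h with inhibitor (0.0001-10 µM) plus 0.001 µM [11,12-3H]-ATRA; stocks were in 95% ethanol. […] IC50 was taken from dose-response curves.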

Data set [16] deals with T2, Cytochrome P450 26A1. As to the kind of experiment: Inhibition of ATRA-induced CYP26 in human MCF7 cells assessed as ATRA metabolism using [11.12-3H]-ATRA up to 10 uM. It counts as functional, cell-based. Summed up:
as §8

The species entered for a further data set is Mesocricetus auratus. The data set is described as §4. It counts as microsomes. Summed up:
as §5

The subject of data set [17] is MCF7. As to the kind of experiment: Antiproliferative effect against human MCF7 cells. It counts as functional, cell-based. A digest of the protocol:
as §2

The source made the active and inactive calls. The calls are words filed in the database; no cut-off is given here.

Take `CC1=C(/C=C/C(C)=C/C=C/C(C)=C/C(=O)O)C(C)(C)CCC1n1ccnc1` (racemic): the IC50 in data set [1] came out at 0.02 µM; with T47D [2], 0.003 µM; on Cytochrome P450 26A1 [3] it was 0.0063 µM; on Cytochrome P450 26A1 [4], 0.0109 µM; with MCF7 [5], 0.49 µM; in data set [6] it was 0.045 µM. Also, the IC50 in data set [7] amounted to 0.00233 µM; with PC-3, 7.7 µM; in the data set on LNCaP [10], 10 µM; at Cytochrome P450 26A1 [11], 0.0024 µM; in data set [14], 0.175 µM. Moreover, the result in the data set on MDA-MB-231 was inactive. In data set [7], the inhibitory constant (Ki) is 0.00022 µM. Besides, the result in the data set with LNCaP [8], with MCF7 [9] and with T47D [12] was Active. This molecule displayed an Activity with MCF7 [13] of 85.2%.
In data set [7], `Clc1cccc(C(c2ccc3[nH]cnc3c2)n2ccnc2)c1` (centres undefined) [LIAROZOLE] displayed an IC50 of 6 µM. For the same molecule, the Activity entry on Cytochrome P450 26A1 [15] and on Cytochrome P450 26A1 [16] was “Not Active” each time.
Take `CC1=C(/C=C/C(C)=C/C=C/C(C)=C/C(=O)O)C(C)(C)CCC1` [TRETINOIN]: the IC50 in the data set with T47D [2] is 0.006 µM; in the data set with MCF7 [5], 0.58 µM; in data set [6], 0.01 µM; in the data set on PC-3, 2 µM; with MCF7 [17], 0.585 µM; in the data set on LNCaP [10] it was 10 µM. Moreover, the outcome in the data set on MDA-MB-231 and with MCF7 [13] (Homo sapiens) was inactive. The Km in the data set listed under Mesocricetus auratus was found to be 0.16 µM.
